Active and inactive are the calls of the source. The rule behind the calls is not given here.
Legend:
[1] = molecular target: Phosphatidylinositol 4,5-bisphosphate 3-kinase catalytic subunit alpha isoform (Homo sapiens, UniProt P42336, S473D); assay: Inhibition of PI3Kalpha in human PC3 cells expressing Akt1 S473D mutant assessed as phosphorylation of Akt Thr308 by immunoblotting; format: cell-based, PC-3
[2] = molecular target: Serine/threonine-protein kinase mTOR (Mus musculus, UniProt Q9JLN9); assay: Inhibition of mTOR in p53-deficient MEF assessed as phosphorylation of S6K1 at Thr389 by immunoblotting
[3] = molecular target: Serine/threonine-protein kinase mTOR (Homo sapiens, UniProt P42345)
Mus musculus [4] = assay: In vivo inhibition of mTOR complex 2 in C57BL/6 mouse assessed as reduction of Akt1 phosphorylation at S473 at 20 mg/kg, ip after 2 to 3 hrs by Western blotting
[5] = Mean retention time in C57BL/6 mouse at 10 mg/kg, po; format: ADME, organism-based; parameters: dose 10 mg/kg, route oral; settings: in vivo
[6] = molecular target: Phosphatidylinositol 4-kinase alpha (Homo sapiens, UniProt P42356); assay: Inhibition of PI4Kalpha
Phosphatidylinositol 4-kinase alpha, sequence (P42356 whole entry): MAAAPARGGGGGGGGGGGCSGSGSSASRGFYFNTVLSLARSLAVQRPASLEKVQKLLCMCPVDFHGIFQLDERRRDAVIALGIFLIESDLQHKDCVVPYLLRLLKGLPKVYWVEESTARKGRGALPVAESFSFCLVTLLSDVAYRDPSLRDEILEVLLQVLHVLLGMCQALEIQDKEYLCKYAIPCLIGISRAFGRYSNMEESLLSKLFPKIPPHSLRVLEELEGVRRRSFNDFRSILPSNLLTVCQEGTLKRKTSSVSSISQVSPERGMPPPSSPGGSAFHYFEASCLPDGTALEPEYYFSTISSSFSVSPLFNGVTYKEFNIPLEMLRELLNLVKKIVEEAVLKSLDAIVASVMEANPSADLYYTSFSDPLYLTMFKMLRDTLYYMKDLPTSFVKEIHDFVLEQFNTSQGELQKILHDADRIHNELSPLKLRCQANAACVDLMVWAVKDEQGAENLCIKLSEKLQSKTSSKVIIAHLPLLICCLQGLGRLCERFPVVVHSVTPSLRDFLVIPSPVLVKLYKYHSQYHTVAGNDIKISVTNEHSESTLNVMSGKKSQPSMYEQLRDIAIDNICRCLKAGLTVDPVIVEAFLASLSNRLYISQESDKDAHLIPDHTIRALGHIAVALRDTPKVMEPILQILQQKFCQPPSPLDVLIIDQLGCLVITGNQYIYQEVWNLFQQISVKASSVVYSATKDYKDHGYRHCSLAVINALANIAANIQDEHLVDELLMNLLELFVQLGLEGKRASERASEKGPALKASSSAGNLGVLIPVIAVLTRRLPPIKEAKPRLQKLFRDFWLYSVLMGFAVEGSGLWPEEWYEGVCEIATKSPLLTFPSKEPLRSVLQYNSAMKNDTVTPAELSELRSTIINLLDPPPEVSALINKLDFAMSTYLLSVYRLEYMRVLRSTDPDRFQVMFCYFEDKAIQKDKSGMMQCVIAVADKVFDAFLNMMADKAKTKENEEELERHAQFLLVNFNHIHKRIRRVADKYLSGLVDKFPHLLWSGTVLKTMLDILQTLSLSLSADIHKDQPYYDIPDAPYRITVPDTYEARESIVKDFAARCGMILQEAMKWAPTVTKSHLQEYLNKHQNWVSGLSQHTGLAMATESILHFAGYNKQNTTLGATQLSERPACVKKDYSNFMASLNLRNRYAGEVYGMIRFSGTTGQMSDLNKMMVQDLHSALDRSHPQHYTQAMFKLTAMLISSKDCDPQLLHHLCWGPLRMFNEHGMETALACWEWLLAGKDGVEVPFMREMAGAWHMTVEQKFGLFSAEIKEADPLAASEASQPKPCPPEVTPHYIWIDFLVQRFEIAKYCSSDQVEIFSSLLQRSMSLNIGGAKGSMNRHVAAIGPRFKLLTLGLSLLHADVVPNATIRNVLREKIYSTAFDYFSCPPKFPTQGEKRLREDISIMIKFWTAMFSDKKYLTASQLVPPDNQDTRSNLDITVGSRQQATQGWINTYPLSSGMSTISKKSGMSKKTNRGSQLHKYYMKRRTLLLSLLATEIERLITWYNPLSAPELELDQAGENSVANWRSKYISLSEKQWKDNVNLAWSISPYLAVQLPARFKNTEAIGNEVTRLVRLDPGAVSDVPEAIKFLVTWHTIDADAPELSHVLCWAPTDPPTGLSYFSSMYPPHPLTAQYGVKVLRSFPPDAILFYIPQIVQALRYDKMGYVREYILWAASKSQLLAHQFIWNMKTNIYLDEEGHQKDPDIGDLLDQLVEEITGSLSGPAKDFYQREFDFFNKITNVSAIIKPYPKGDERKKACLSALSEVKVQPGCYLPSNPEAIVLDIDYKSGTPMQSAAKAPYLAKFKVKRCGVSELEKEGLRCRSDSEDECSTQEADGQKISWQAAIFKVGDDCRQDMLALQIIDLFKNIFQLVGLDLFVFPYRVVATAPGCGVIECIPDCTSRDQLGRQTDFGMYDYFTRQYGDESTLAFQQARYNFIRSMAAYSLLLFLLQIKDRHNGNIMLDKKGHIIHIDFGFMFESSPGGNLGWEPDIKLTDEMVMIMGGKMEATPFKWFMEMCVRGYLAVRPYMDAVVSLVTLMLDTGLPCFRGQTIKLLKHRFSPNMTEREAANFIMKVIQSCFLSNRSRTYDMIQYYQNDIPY
In short: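 Biochemical LanthaScreen enzymatic lipid kinase assay run as an outsourced profiling service. Inhibitor at 10 concentrations, three-fold serial dilutions starting from 1 μM. ATP at the apparent ATP Km for the assay. IC50 derived from the dose-response.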

Mus musculus [7] = assay: In vivo inhibition of mTOR complex 1 in C57BL/6 mouse liver assessed as reduction of S6 phosphorylation at S235/236 at 20 mg/kg, ip after up to 10 hrs by Western blotting; format: functional, organism-based; parameters: dose 20 mg/kg
In short: (§1)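 They received a single IP dose of 20 mg/kg (NMP stock diluted 1:4 with 50% PEG400) for 2, 6 or 10 h; vehicle controls were dosed for 10 h. Mice were re-fed 1 h before sacrifice. Liver and lung were sonicated in HEPES pH 7.4 lysis buffer with phosphatase and protease inhibitors. Lysates were Bradford-normalized and immunoblotted for Akt S473 and S6 S235/236.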

[8] = Cmax in C57BL/6 mouse at 1 mg/kg, iv; format: ADME, organism-based; parameters: dose 1 mg/kg, route intravenous; settings: in vivo
Mus musculus [9] = assay: In vivo inhibition of mTOR complex 1 in C57BL/6 mouse lung assessed as reduction of S6 phosphorylation at S235/236 at 20 mg/kg, ip after up to 6 hrs by Western blotting; format: functional, organism-based; parameters: dose 20 mg/kg; in short: as §1
[10] = AUC in C57BL/6 mouse at 1 mg/kg, iv; format: ADME, organism-based; parameters: dose 1 mg/kg, route intravenous; settings: plasma
[11] = Tmax in C57BL/6 mouse at 10 mg/kg, po; format: ADME, organism-based; parameters: dose 10 mg/kg, route oral; settings: in vivo
[12] = Cmax in Swiss albino mouse at 10 mg, ip; format: ADME, organism-based; parameters: dose 10 mg, route intraperitoneal; settings: in vivo
[13] = Cmax in C57BL/6 mouse at 10 mg/kg, po; format: ADME, organism-based; parameters: dose 10 mg/kg, route oral; settings: in vivo
[14] = Tmax in Swiss albino mouse at 10 mg, ip; format: ADME, organism-based; settings: in vivo
[15] = Volume of distribution at steady state in C57BL/6 mouse at 1 mg/kg, iv; format: ADME, organism-based; parameters: dose 1 mg/kg, route intravenous; settings: in vivo, read-out: Vdss
[16] = AUC in Swiss albino mouse at 10 mg, ip; format: ADME, organism-based; settings: plasma
[17] = Mean retention time in C57BL/6 mouse at 1 mg/kg, iv; format: ADME, organism-based; parameters: dose 1 mg/kg, route intravenous; settings: in vivo
[18] = AUC in C57BL/6 mouse at 10 mg/kg, po; format: ADME, organism-based; parameters: dose 10 mg/kg, route oral; settings: plasma

Phosphatidylinositol 4,5-bisphosphate 3-kinase catalytic subunit alpha isoform, sequence (P42336 whole entry, looked up, stated change not applied, canonical isoform): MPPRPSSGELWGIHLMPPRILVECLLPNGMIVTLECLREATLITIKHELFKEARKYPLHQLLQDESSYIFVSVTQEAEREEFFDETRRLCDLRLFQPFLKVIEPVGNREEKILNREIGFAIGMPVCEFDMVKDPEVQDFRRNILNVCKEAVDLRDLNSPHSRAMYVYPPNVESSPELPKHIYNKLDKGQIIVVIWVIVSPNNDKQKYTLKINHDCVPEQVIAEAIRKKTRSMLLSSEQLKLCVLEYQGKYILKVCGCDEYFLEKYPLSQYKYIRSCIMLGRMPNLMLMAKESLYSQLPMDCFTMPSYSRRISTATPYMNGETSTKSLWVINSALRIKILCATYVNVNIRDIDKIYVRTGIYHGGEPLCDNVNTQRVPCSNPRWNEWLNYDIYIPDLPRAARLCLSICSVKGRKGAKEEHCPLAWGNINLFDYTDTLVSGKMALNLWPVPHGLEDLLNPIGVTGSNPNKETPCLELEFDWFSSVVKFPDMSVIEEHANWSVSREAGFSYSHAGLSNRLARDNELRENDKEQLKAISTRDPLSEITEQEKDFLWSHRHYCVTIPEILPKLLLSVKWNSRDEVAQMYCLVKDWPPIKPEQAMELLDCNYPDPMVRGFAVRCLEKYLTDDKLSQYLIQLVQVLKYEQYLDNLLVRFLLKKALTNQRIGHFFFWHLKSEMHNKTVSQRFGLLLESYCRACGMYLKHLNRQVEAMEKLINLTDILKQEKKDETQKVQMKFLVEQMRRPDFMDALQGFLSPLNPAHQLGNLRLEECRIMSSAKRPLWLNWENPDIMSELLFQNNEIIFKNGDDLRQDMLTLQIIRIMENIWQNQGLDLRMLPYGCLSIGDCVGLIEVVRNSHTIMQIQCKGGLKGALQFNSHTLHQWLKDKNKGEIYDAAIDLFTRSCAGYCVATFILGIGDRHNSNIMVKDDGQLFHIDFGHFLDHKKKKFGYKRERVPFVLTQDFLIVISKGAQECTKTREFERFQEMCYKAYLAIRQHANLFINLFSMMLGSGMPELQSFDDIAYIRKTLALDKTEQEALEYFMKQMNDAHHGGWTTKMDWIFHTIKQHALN

CN(C)CCC(=O)N1CCN(c2ccc(Nc3ccnc4ccc(-c5cnc6ccccc6c5)cc34)cc2C(F)(F)F)CC1
IC50 [1]: > 300 nM | IC50 [2]: > 300 nM

CCC(=O)N1CC=C(c2ccc(-n3c(=O)ccc4cnc5ccc(-c6cnc7ccccc7c6)cc5c43)cc2C(F)(F)F)CC1
IC50 [2]: 30 nM

O=C(CN1CCOCC1)N1CCC(c2ccc(-n3c(=O)ccc4cnc5ccc(-c6cnc7ccccc7c6)cc5c43)cc2C(F)(F)F)CC1
IC50 [2]: 5 nM

CCC(=O)N1CCN(c2ccc(-n3c(=O)c(C)cc4cnc5ccc(-c6cnc7ccccc7c6)cc5c43)cc2C(F)(F)F)CC1
IC50 [2]: 100 nM

CCC(=O)N1CCN(c2ccc(-n3c(=O)cc(C)c4cnc5ccc(-c6cnc7ccccc7c6)cc5c43)cc2C(F)(F)F)CC1
IC50 [2]: > 300 nM

CCC(=O)N1CCN(c2ccc(-n3c(=O)n(C)c(=O)c4cnc5ccc(-c6cnc7ccccc7c6)cc5c43)cc2C(F)(F)F)CC1
IC50 [2]: 300 nM

CCC(=O)N1CCN(c2ccc(N3C(=O)NCc4cnc5ccc(-c6cnc7ccccc7c6)cc5c43)cc2C(F)(F)F)CC1
IC50 [2]: > 300 nM

CCC(=O)N1CCN(c2ccc(N3C(=O)OCc4cnc5ccc(-c6cnc7ccccc7c6)cc5c43)cc2C(F)(F)F)CC1
IC50 [2]: > 300 nM

CC(=O)N1CCN(c2ccc(-n3c(=O)ccc4cnc5ccc(-c6cnc7ccccc7c6)cc5c43)cc2C(F)(F)F)CC1
IC50 [1]: > 300 nM | IC50 [3]: 5.4 nM | IC50 [2]: 3 nM

O=C(O)N1CCN(c2ccc(Nc3ccnc4ccc(-c5cnc6ccccc6c5)cc34)cc2C(F)(F)F)CC1
IC50 [1]: > 300 nM | IC50 [2]: > 300 nM

CCC(=O)N1CCN(c2ccc(-n3c(=O)ccc4cnc5ccc(-c6cnc7ccccc7c6)cc5c43)cc2C(F)(F)F)CC1 [TORIN1]
inhibition (Mus musculus [4]): Active | MRT [5]: 90.6 min | IC50 [6]: > 10000 nM | inhibition (Mus musculus [7]): Active | Cmax [8]: 2760 ng/mL | inhibition (Mus musculus [9]): Active | AUC [10]: 720 ng·h/mL | Tmax [11]: 15 min | Cmax [12]: 5120 ng/mL | Cmax [13]: 223 ng/mL | Tmax [14]: 4.8 min | Vd [15]: 0.59 L/kg | AUC [16]: 5720 ng·h/mL | MRT [17]: 25.8 min | AUC [18]: 396 ng·h/mL
